Assay [1] has as its system Syrian golden hamster. Nature of the assay: Induction of reverse cholestrol transport in high fat diet-induced dyslipidemia Syrian Golden hamster model assessed as increase in LXR1alpha mRNA expression in liver at 100 mg/kg, po administered for 1 week by qRT-PCR analysis. Type of assay: functional, organism-based. Conditions: Mesocricetus auratus.
For assay [2], the system named is Syrian golden hamster. In words: Induction of reverse cholestrol transport in high fat diet-induced dyslipidemia Syrian Golden hamster model assessed as increase in ApoA mRNA expression in liver at 100 mg/kg, po administered for 1 week by qRT-PCR analysis. The assay is classed as functional, organism-based. Conditions: Mesocricetus auratus.
Assay [3] is filed under the species Mus musculus. Nature of the assay: Activation of Wnt3a/beta-catenin in mouse 3T3L1 cells assessed as down-regulation of cyclinD expression at 20 uM after 16 to 24 hrs by Western blot analysis. The assay is classed as cell-based. The essentials: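 3T3-L1 cells given MDI differentiation media (0.5 mM IBMX, 5 µg/ml insulin, 250 nM dexamethasone) with or without 20 µM compound. Proteins isolated at 16 and 24 h and probed by Western blot for CDK2, CDK4, CDK6, cyclin D1 and D3. Densitometry normalized to actin, n=3, mean ± SD, Student t test.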

The subject of assay [4] is C3H 10T1/2. In words: Anti-adipogenic activity in mouse differentiated C3H10T1/2 cells assessed as reduction in lipid accumulation at 5 to 20 uM after 20 mins by Oil Red O absorbance method. The assay is classed as functional, cell-based. In short, it runs like this: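 C3H10T1/2 or human MSC differentiated with IBMX/insulin/dexamethasone media containing 5, 10 or 20 µM compound. Cells stained with Oil red O (0.36% in 60% isopropanol, 20 min), dye extracted with isopropanol, absorbance read at 492 nm. n=3, mean ± SD, Student t test against MDI group.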

For assay [5], the species on record is Mus musculus. In words: Activation of Wnt3a/beta-catenin in mouse 3T3L1 cells assessed as down-regulation of CDK4 expression at 20 uM after 16 to 24 hrs in presence of FH353 by Western blot analysis. Type of assay: cell-based. In short, it runs like this: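 Confluent 3T3-L1 cells given differentiation media (IBMX/insulin/dexamethasone) with 20 µM compound, with or without the β-catenin/TCF inhibitor FH353 (10 µM). Proteins isolated at 16 and 24 h and Western blotted after SDS-PAGE and nitrocellulose transfer. Blocking in 5% milk/TBS-T, primary antibody overnight at 4 °C, chemiluminescent detection, β-actin control, three independent experiments.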

In assay [6] the test system is Syrian golden hamster. In words: Induction of reverse cholestrol transport in high fat diet-induced dyslipidemia Syrian Golden hamster model assessed as increase in ABCG8 mRNA expression in eWAT at 100 mg/kg, po administered for 1 week by qRT-PCR analysis. Type of assay: functional, organism-based. The following applies: Mesocricetus auratus.
The species named for assay [7] is Mus musculus. In words: Activation of Wnt3a/beta-catenin in differentiated mouse 3T3L1 cells assessed as down-regulation of FAS protein expression at 20 uM after 16 to 24 hrs by Western blot analysis. The essentials:
(§1)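 3T3-L1 preadipocytes grown to confluence in high-glucose DMEM/10% FBS, then given differentiation media (0.5 mM IBMX, 5 µg/ml insulin, 250 nM dexamethasone) with or without 20 µM compound. Protein isolated at set time points, lysed with protease/phosphatase inhibitors, BCA-quantified, resolved by 8–12% SDS-PAGE, immunoblotted with ECL detection. β-actin loading control, densitometry normalized to actin, n=3.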

Assay [8] deals with Syrian golden hamster. In words: Anti-dyslipidemic activity in high fat diet-induced dyslipidemia Syrian Golden hamster model assessed as reduction in serum NEFA levels at 100 mg/kg, po administered for 1 week followed by overnight fasting post last dose. The assay is classed as functional, organism-based. The following applies: Mesocricetus auratus. In short, it runs like this: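 Male Syrian golden hamsters (8–10 wk, 100–120 g), 4 per group, given 45% kcal HFD for 4 days, then 100 mg/kg p.o. in 0.5% NaCMC daily for one week alongside HFD. Blood taken from retro-orbital plexus after overnight fast. TG, HDL, LDL, ALT, AST measured on a clinical bio-analyzer and NEFA by kit. Mean ± SEM, one-way ANOVA with Bonferroni.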

For assay [9], the system named is 3T3-L1. In words: Upregulation of wnt3a protein expression in mouse 3T3L1 cells at 20 uM after 16 to 24 hrs by Western blot analysis. Type of assay: functional, cell-based. In short, it runs like this: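 3T3-L1 cells given MDI with or without 20 µM; protein harvested at 16 and 24 hr. Lysates in ice-cold buffer with protease and phosphatase inhibitors were BCA-quantified, run on 8–12% SDS-PAGE, transferred to nitrocellulose and probed overnight at 4 °C. Detection by chemiluminescence, normalized to β-actin; three independent experiments.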

For assay [10], the system named is Syrian golden hamster. In words: Anti-dyslipidemic activity in high fat diet-induced dyslipidemia Syrian Golden hamster model assessed as reduction in serum total cholesterol levels at 100 mg/kg, po administered for 1 week followed by overnight fasting post last dose by clinical bio-analyzer analysis. Type of assay: functional, organism-based. Conditions: Mesocricetus auratus. The essentials:
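Male Syrian Golden hamsters (8-10 weeks, 100-120 g), 4 per group, given 45% kCal high fat diet for 4 days, then HFD plus oral dosing in 0.5% w/v NaCMC for one week. After an overnight fast, blood was taken from the retro-orbital plexus under anesthesia and serum was analysed on a clinical bio-analyzer. Mean ± SEM; one-way ANOVA with Bonferroni post-test.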

The subject of assay [11] is 3T3-L1. Nature of the assay: Cell cycle arrest in mouse 3T3L1 cells assessed as reduction in accumulation at S phase at 10 to 20 uM after 24 hrs by propidium iodide-staining based flow cytometry. Type of assay: functional. In short, it runs like this:
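Confluent 3T3-L1 preadipocytes given differentiation medium (0.5 mM IBMX, 5 µg/ml insulin, 250 nM dexamethasone) with 10 or 20 µM for 16 and 24 hr. Cells trypsinized, fixed in ice-cold 70% ethanol for 2 hr, stained with propidium iodide (40 µg/ml in RNase A buffer, 30 min, room temperature). Flow cytometry gave the fractions in G1, S and G2/M; three independent experiments.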

Assay [12] concerns C3H 10T1/2. Nature of the assay: Anti-adipogenic activity in mouse differentiated C3H10T1/2 cells assessed as reduction in lipid accumulation at 5 to 20 uM after 20 mins by Oil Red O staining based microscopic method. Type of assay: functional, cell-based. In short, it runs like this:
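C3H10T1/2 or hMSC adipocytes differentiated alongside 5, 10 or 20 µM compound in differentiation media, stained with Oil red O. Images taken by bright-field microscopy at 10x and 20x, representative of three independent experiments.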

The species entered for assay [13] is Mus musculus. Nature of the assay: Activation of Wnt3a/beta-catenin in differentiated mouse 3T3L1 cells assessed as down-regulation of PPARgamma protein expression at 20 uM after 16 to 24 hrs by Western blot analysis. The essentials: as §1
Assay [14] is filed under the species Mus musculus. Nature of the assay: Activation of Wnt3a/beta-catenin in mouse 3T3L1 cells assessed as induction of LEF1 expression at 20 uM after 16 to 24 hrs by Western blot analysis. The assay is classed as cell-based.
Assay [15] deals with Syrian golden hamster. In words: Induction of reverse cholestrol transport in high fat diet-induced dyslipidemia Syrian Golden hamster model assessed as increase in PPARalpha mRNA expression in liver at 100 mg/kg, po administered for 1 week by qRT-PCR analysis. Type of assay: functional, organism-based. The following applies: Mesocricetus auratus.
For assay [16], the species on record is Mus musculus. Nature of the assay: Activation of Wnt3a/beta-catenin in mouse 3T3L1 cells assessed as induction of TCF1 expression at 20 uM after 16 to 24 hrs by Western blot analysis. Type of assay: cell-based.
Assay [17] concerns 3T3-L1. In words: Cell cycle arrest in mouse 3T3L1 cells assessed as accumulation at G1/S phase at 20 uM after 24 hrs in presence of beta-catenin/TCF complex inhibitor FH353 by propidium iodide-staining based flow cytometry. The assay is classed as functional. In short, it runs like this: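 3T3-L1 cells exposed to 20 µM with or without FH353 (10 µM) in differentiation medium for 16 and 24 hr. Cells fixed in ice-cold 70% ethanol, stained with PI (40 µg/ml, RNase A buffer, 30 min, room temperature) and analysed by flow cytometry; representative of three experiments.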

Calls of active or inactive are those of the source. No cut-off for these calls is given here.

For the compound `Cc1ccc(S(=O)(=O)N(Cc2cn(Cc3cccc(F)c3F)nn2)Cc2cn(S(=O)(=O)c3ccc(C)cc3)c3ccccc23)cc1`, the outcome in the assay with Syrian golden hamster [1], with Syrian golden hamster [2], in the assay listed under Mus musculus [3], in the assay on C3H 10T1/2 [4], in the assay with Syrian golden hamster [6] and in the assay filed under Mus musculus [7] was Active. Further, the outcome with Syrian golden hamster [8], in the assay with 3T3-L1 [9], with Syrian golden hamster [10], with C3H 10T1/2 [12], in the assay listed under Mus musculus [13] and in the assay filed under Mus musculus [14] was Active. In addition, the outcome in the assay on Syrian golden hamster [15] and in the assay listed under Mus musculus [16] was Active. Further, the outcome in the assay listed under Mus musculus [5], with 3T3-L1 [11] and in the assay on 3T3-L1 [17] was inactive.

The values are drawn from ChEMBL document CHEMBL4138193, “Novel indole and triazole based hybrid molecules exhibit potent anti-adipogenic and antidyslipidemic activity by activating Wnt3a/β-catenin pathway” (Eur J Med Chem, 2018).
